# Data taken from ChEMBL document CHEMBL4651341, “The discovery of a novel series of compounds with single-dose efficacy against juvenile and adult Schistosoma species” (PLoS Negl Trop Dis, 2021).
# pEC50: −log10 of the molar value.
# System: Schistosoma mansoni
# Assay: Concentration required to kill 50% of 21 day old worms 5 days after drug treatment.
# Assay type: functional, organism-based
# Details: Puerto Rican, 120 h
# In short: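 Juvenile S. mansoni (Puerto Rican strain) were perfused from CD1 mice 3 weeks post-infection and washed. They were cultured 6–8 per well in 200 µL DMEM with 2 mM glutamine, penicillin/streptomycin and 10% FCS at 37 °C, 5% CO2. Viability of individual worms was scored on day 5 after dosing (120 h).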
row,Compound,pEC50
1,CC(C)Oc1cccc(-c2cn3c(-c4cccc(CO)c4)cnc3cn2)c1,< 4.60
2,COc1ccc(-c2nnc3ccc(-c4cccc(F)c4)cn23)cc1OC,< 4.60
3,CC(C)c1cccc(-c2ccc3nnc(-c4cccnc4)n3c2)c1,< 4.60
4,COc1ccc(-c2cnc3cnc(-c4cccc(F)c4)cn23)cc1,< 4.60
5,COc1ccc(-c2cnc3cnc(-c4ccc(OC)nc4)cn23)cc1,< 4.60
6,CC(C)Oc1cccc(-c2cn3c(-c4ccc(F)cc4)cnc3cn2)c1,< 4.60
7,Cc1nnc2ccc(-c3cccc(C(C)C)c3)cn12,< 4.60
8,COc1ccc(-c2nnc3ccc(-c4cnn(CCN5CCOCC5)c4)cn23)cc1OC,< 4.60
9,CC(=O)Nc1cccc(-c2cn3c(-c4ccc(O)cc4)cnc3cn2)c1,< 4.60
10,COCc1cccc(-c2nnc3ccc(-c4cccc(OC(C)C)c4)cn23)c1,< 4.60
11,CC(C)c1cccc(-c2ccc3nnc(-c4cn[nH]c4)n3c2)c1,< 4.60
12,COc1ccc(-c2nnc3ccc(-c4cccc(OC(C)C)c4)cn23)c(OC)c1,< 4.60
13,CC(C)Oc1cccc(-c2ccc3nnc(-c4ccnc(C(F)(F)F)c4)n3c2)c1,< 4.60
14,CNC(=O)c1cccc(-c2ccc3nnc(-c4ccc(OC)c(OC)c4)n3c2)c1,< 4.60
15,COc1ccc(-c2nnc3ccc(-c4cccc(CN)c4)cn23)cc1OC,< 4.60
16,COc1ccc(-c2nnc3ccc(-c4cccc(C#N)c4)cn23)cc1OC,< 4.60
17,COc1ccc(-c2nnc3ccc(-c4cccc(S(=O)(=O)N5CCOCC5)c4)cn23)cc1OC,< 4.60
18,COc1cc(-c2cnc3cnc(-c4cccc(OC(C)C)c4)cn23)ccn1,< 4.60
19,COc1ccc(-c2nnc3ccc(-c4ccc5c(c4)OCCO5)cn23)cc1OC,< 4.60
20,CC(C)Oc1cccc(-c2ccc3nnc(-c4ccc5c(c4)CCO5)n3c2)c1,< 4.60
21,COc1ccc(-c2nnc3ccc(-c4c(OC)cccc4OC)cn23)cc1OC,< 4.60
22,COc1ccc(-c2cnc3cnc(-c4cnn(CCN5CCOCC5)c4)cn23)c(C)c1,< 4.60

row,Compound,pEC50
1,Cc1cnc2cnc(-c3cccc(OC(C)C)c3)cn12,< 4.60
2,CNC(=O)c1cccc(-c2cn3c(-c4ccc(OC)cc4)cnc3cn2)c1,< 4.60
3,COc1ccc(-c2nnc3ccc(-c4cccc(Cl)c4)cn23)cc1OC,< 4.60
4,COc1ccc(-c2cnc3cnc(-c4ccnc(C(F)(F)F)c4)cn23)cc1,< 4.60
5,COc1cccc(-c2ccc3nnc(-c4ccc(OC)c(OC)c4)n3c2)n1,< 4.60
6,COc1ccc(-c2nnc3ccc(-c4ccc5c(c4)CCO5)cn23)cc1OC,< 4.60
7,CC(C)Oc1cccc(-c2cn3c(-c4cncnc4)cnc3cn2)c1,< 4.60
8,CC(C)c1cccc(-c2ccc3nnc(-c4ccnc(C(F)(F)F)c4)n3c2)c1,< 4.60
9,COc1cc(-c2nnc3ccc(-c4cccc(OC(C)C)c4)cn23)ccn1,< 4.60
10,COc1ncc(-c2ccc3nnc(-c4ccc(OC)c(OC)c4)n3c2)cn1,< 4.60
11,Cc1ccc(-c2cnc3cnc(-c4cccc(OC(C)C)c4)cn23)cn1,< 4.60
12,CC(C)c1cccc(-c2ccc3nnc(-c4ccc(CN)cc4)n3c2)c1,< 4.60
13,CC(C)Oc1cccc(-c2cn3c(-c4ccc5cn[nH]c5c4)cnc3cn2)c1,< 4.60
14,CC(C)c1cccc(-c2ccc3nnc(-c4cnn(C)c4)n3c2)c1,< 4.60
15,COc1ccc(-c2nnc3ccc(-c4ccc(O)nc4)cn23)cc1OC,< 4.60
16,COc1ccc(-c2cnc3cnc(-c4ccc5c(c4)OCCO5)cn23)cc1,< 4.60
17,COc1ccc(-c2cnc3cnc(-c4cccc(S(=O)(=O)N5CCOCC5)c4)cn23)cc1,< 4.60
18,COc1ccc(-c2nnc3ccc(-c4cccc(N)c4)cn23)cc1OC,< 4.60
19,COc1ccc(-c2cnc3cnc(-c4cccc(OC(C)C)c4)cn23)cn1,4.62
20,COc1cccc(-c2cnc3cnc(-c4cccc(OC(C)C)c4)cn23)c1,4.61
21,COc1cccc(-c2nnc3ccc(-c4cccc(C(C)C)c4)cn23)n1,4.91
22,CC(C)Oc1cccc(-c2cn3c(-c4cn[nH]c4)cnc3cn2)c1,< 4.60

row,Compound,pEC50
1,CCOc1cccc(-c2cn3c(-c4ccc(O)cc4)cnc3cn2)c1F,4.81
2,COc1ccc(-c2nnc3ccc(-c4cnc5[nH]ncc5c4)cn23)cc1OC,< 4.60
3,COc1ccc(-c2nnc3ccc(-c4cn[nH]c4)cn23)cc1OC,< 4.60
4,CC(C)Oc1cccc(-c2cn3c(-c4ccnn4C)cnc3cn2)c1,< 4.60
5,COc1ccc(-c2nnc3ccc(-c4ccccn4)cn23)cc1OC,< 4.60
6,COc1ccc(-c2nnc3ccc(-c4ccc(C)nc4)cn23)cc1OC,< 4.60
7,COc1ccc(-c2nnc3ccc(-c4ccnc(C(F)(F)F)c4)cn23)cc1OC,< 4.60
8,CC(C)c1cccc(-c2ccc3nnc(-c4ccc(N)cc4)n3c2)c1,< 4.60
9,COc1cccc(OC)c1-c1nnc2ccc(-c3cccc(OC(C)C)c3)cn12,< 4.60
10,CC(C)c1cccc(-c2ccc3nnc(-c4ccc(S(N)(=O)=O)cc4)n3c2)c1,< 4.60
11,COc1cc(-c2ccc3nnc(-c4ccc(OC)c(OC)c4)n3c2)ccn1,< 4.60
12,CC(C)c1cccc(-c2ccc3nnc(-c4ccc5cn[nH]c5c4)n3c2)c1,< 4.60
13,CC(C)Cn1cc(-c2cn3c(-c4ccc(O)cc4)cnc3cn2)cn1,< 4.60
14,CC(C)Oc1cccc(-c2ccc3nnc(-c4ccc5c(c4)ncn5C)n3c2)c1,4.60
15,CC(=O)c1ccc(F)c(-c2cn3c(-c4ccc(O)cc4)cnc3cn2)c1,< 4.60
16,COc1ccc(-c2ccc3nnc(-c4ccc(OC)c(OC)c4)n3c2)cn1,< 4.60
17,CN(C)C(=O)c1ccc(-c2cn3c(-c4ccc(O)cc4)cnc3cn2)cc1,< 4.60
18,CC(C)c1cccc(-c2ccc3nnc(-c4cccc(CO)c4)n3c2)c1,< 4.60
19,CC(C)Oc1cccc(-c2cn3c(-c4ccc(CN)cc4)cnc3cn2)c1,4.62
20,CC(=O)c1cccc(-c2cn3c(-c4ccc(O)cc4)cnc3cn2)c1,< 4.60
21,COc1ccc(-c2nnc3ccc(-c4cccc(OC(C)C)c4)cn23)cc1,< 4.60
22,COc1ccc(-c2cnc3cnc(-c4cccc(CN)c4)cn23)cc1,< 4.60

row,Compound,pEC50
1,CC(C)Oc1cccc(-c2cn3c(-c4cccc(C#N)c4)cnc3cn2)c1,< 4.60
2,Cc1ccc(-c2nnc3ccc(-c4cccc(OC(C)C)c4)cn23)cn1,< 4.60
3,COc1ccc(-c2cnc3cnc(-c4cccc(CO)c4)cn23)cc1,< 4.60
4,CC(C)c1cccc(-c2ccc3nnc(-c4ccc5[nH]ncc5c4)n3c2)c1,< 4.60
5,CC(C)Oc1cccc(-c2ccc3nnc(-c4cccc(C#N)c4)n3c2)c1,< 4.60
6,COc1ncc(-c2cnc3cnc(-c4cccc(OC(C)C)c4)cn23)cn1,< 4.60
7,CC(C)c1cccc(-c2ccc3nnc(-c4ccncc4)n3c2)c1,< 4.60
8,CC(C)Oc1cccc(-c2cn3c(-c4cnn(C)c4)cnc3cn2)c1,< 4.60
9,COc1ccc(-c2nnc3ccc(-c4ccc5[nH]ncc5c4)cn23)cc1OC,< 4.60
10,COc1ccc(-c2nnc3ccc(-c4ccc5c(cnn5C)c4)cn23)cc1OC,< 4.60
11,CC(=O)c1cccc(-c2cn3c(-c4ccc(O)cc4)cnc3cn2)c1F,< 4.60
12,COc1ccc(-c2nnc3ccc(-c4cccc(OC(C)C)c4)cn23)cc1OC,< 4.60
13,CC(C)c1cccc(-c2ccc3nnc(-c4ccccn4)n3c2)c1,4.85
14,CC(C)c1cccc(-c2ccc3nnc(-c4ccnn4C)n3c2)c1,< 4.60
15,COc1cccc(-c2ccc3nnc(-c4ccc(OC)c(OC)c4)n3c2)c1,< 4.60
16,COc1cccc(-c2cn3c(-c4ccc(OC)c(F)c4)cnc3cn2)c1,4.62
17,CC(C)Oc1cccc(-c2cn3c(-c4ccc(N)cc4)cnc3cn2)c1,4.67
18,CC(C)c1cccc(-c2ccc3nnc(-c4cnc5[nH]ncc5c4)n3c2)c1,< 4.60
19,CC(C)Oc1cccc(-c2ccc3nnc(-c4ccc(F)cc4)n3c2)c1,< 4.60
20,COc1ccc(-c2nnc3ccc(-c4ccc(N5CCN(C)CC5)nc4)cn23)cc1OC,< 4.60
21,CC(C)c1ccccc1-c1cn2c(-c3ccc(O)cc3)cnc2cn1,4.78
22,COc1cccc(-c2nnc3ccc(-c4cccc(OC(C)C)c4)cn23)n1,4.90

row,Compound,pEC50
1,CC(C)Oc1cccc(-c2ccc3nnc(-c4ccc([S@+](C)[O-])cc4)n3c2)c1,< 4.60
2,COc1cccc(-c2cn3c(-c4ccc5c(c4)CCO5)cnc3cn2)c1,< 4.60
3,COc1ccc(-c2nnc3ccc(-c4cccc(C(C)C)c4)cn23)c(OC)c1,4.63
4,COc1ccc(-c2cnc3cnc(-c4ccnc(OC)c4)cn23)cc1,< 4.60
5,CCCOc1cc(-c2cn3c(-c4ccc(O)cc4)cnc3cn2)ccc1OC,4.60
6,COc1ccc(-c2nnc3ccc(-c4ccc5cn[nH]c5c4)cn23)cc1OC,< 4.60
7,CC(C)Oc1cccc(-c2cn3c(-c4ccc(CO)cc4)cnc3cn2)c1,4.60
8,CC(C)Oc1cccc(-c2cn3c(-c4ccc(S(N)(=O)=O)cc4)cnc3cn2)c1,4.60
9,COc1ccc(-c2nnc3ccc(-c4ccc(O)cc4)cn23)cc1OC,< 4.60
10,COc1ncc(-c2nnc3ccc(-c4cccc(C(C)C)c4)cn23)cn1,< 4.60
11,COc1ccc(-c2cnc3cnc(-c4cccc(C#N)c4)cn23)cc1,< 4.60
12,CC(C)c1cccc(-c2ccc3nnc(-c4ccc(CO)cc4)n3c2)c1,< 4.60
13,COc1ccc(-c2cnc3cnc(-c4ccccn4)cn23)cc1,< 4.60
14,COc1cc(-c2nnc3ccc(-c4cccc(C(C)C)c4)cn23)ccn1,< 4.60
15,COc1cccc(-c2cnc3cnc(-c4cccc(OC(C)C)c4)cn23)n1,< 4.60
16,COc1ccc(-c2nnc3ccc(-c4ccc(F)cc4)cn23)cc1OC,< 4.60
17,CCOc1cccc(-c2ccc3nnc(-c4ccc(OC)c(OC)c4)n3c2)c1,< 4.60
18,COc1ccc(-c2nnc3ccc(-c4cccc(OC(C)C)c4)cn23)cc1F,4.60
19,COc1ccc(-c2nnc3ccc(-c4cccnc4OC)cn23)cc1OC,< 4.60
20,COc1ccc(-c2nnc3ccc(-c4cccc(CO)c4)cn23)cc1OC,< 4.60
21,COc1cccc(-c2nnc3ccc(-c4cccc(OC(C)C)c4)cn23)c1,< 4.60
